We go through 15 molecules from ChEMBL document CHEMBL3877263, “Synthesis and in vitro characterization of novel fluorinated derivatives of the translocator protein 18 kDa ligand CfO-DPA-714” (Eur J Med Chem, 2017).

A word on the inhibition: it is how much of the control response was suppressed. The term logD denotes lipophilicity at a set pH, counting ionised and neutral species. Lower therefore signals lower lipophilicity. Usually Ki stands for the equilibrium dissociation constant of an inhibitor or competing ligand from its target.

The nature of data set [1]: Intrinsic clearance in human hepatic microsomes assessed per mg protein up to 30 mins in presence of NADPH by UPLC-MS method. Type of data set: ADME. The following applies: liver microsomes, read-out: CLH. The gist of the method:
(§1)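 Hepatic microsomes (male CD1 mouse, male Sprague-Dawley rat, or pooled human) at 0.25 mg/mL protein, substrate 0.5 µM, 1 mM NADPH; samples at 0, 5, 10, 20, 30 min, quenched with 1 volume CH3CN, centrifuged, supernatant by UPLC/HRMS. % remaining vs T0 (analyte/internal standard ratio); k from ln(% stability) vs time; InC = k/protein concentration × 1000.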

For the next data set, the species on record is Rattus norvegicus. Nature of the data set: Displacement of [3H]flunitrazepam from CBR in rat cerebral cortex membranes at 1 uM relative to control. Type of data set: cell membranes. The following applies: Membrane.
The nature of data set [2]: n-Octanol-buffer partition coefficient, log D of the compound at pH 7.4 by HPLC method. Type of data set: physicochemical.
For another data set, the target named is Translocator protein (Rattus norvegicus, UniProt P16257). Nature of the data set: Displacement of [3H]PK11195 from TSPO in rat heart membranes after 15 mins by scintillation counting method. The class given is cell membranes, Membrane. For orientation: In a radioligand displacement assay an active substance lowers the binding of a labelled ligand.
Data set [3] in a line: Intrinsic clearance in CD1 mouse hepatic microsomes assessed per mg protein up to 30 mins in presence of NADPH by UPLC-MS method. The class given is ADME. The following applies: liver microsomes, read-out: CLH. Summed up: as §1
A general note: Liver microsomes are a subcellular fraction often used to study metabolism.

The nature of data set [4]: Intrinsic clearance in Sprague-Dawley rat hepatic microsomes assessed per mg protein up to 30 mins in presence of NADPH by UPLC-MS method. Type of data set: ADME. To be noted: liver microsomes, read-out: CLH. Summed up:
as §1

Sequence of Translocator protein (P16257 whole entry, looked up): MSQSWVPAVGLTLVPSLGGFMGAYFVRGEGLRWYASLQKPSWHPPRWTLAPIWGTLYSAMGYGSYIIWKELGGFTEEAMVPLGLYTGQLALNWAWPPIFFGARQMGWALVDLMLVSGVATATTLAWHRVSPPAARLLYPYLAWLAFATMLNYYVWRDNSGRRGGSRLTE

With `Cc1cc(C)n2nc(-c3ccc(CCCF)cc3)c(CC(=O)N(C)CCc3ccccc3)c2n1`, the microsomal CLint in data set [1], in data set [3] and in data set [4] was greater than 1000 µL/min/mg in each case. Further, the inhibition in the data set listed under Rattus norvegicus was found to be 0%. The molecule also showed a logD in data set [2] of 4.08. At Translocator protein, this molecule registered a Ki of 1.1 nM.
`CCCN(C)C(=O)Cc1c(-c2ccc(CCCF)cc2)nn2c(C)cc(C)nc12`: the microsomal CLint is 321 µL/min/mg in data set [1], 781 µL/min/mg in data set [3] and greater than 1000 µL/min/mg in data set [4]. The inhibition in the data set listed under Rattus norvegicus was determined as 0%. Besides, the logD in data set [2] turned out to be 3.65. This molecule showed a Ki at Translocator protein of 0.25 nM.
For `Cc1cc(C)n2nc(-c3ccc(CCCF)cc3)c(CC(=O)N3CCCCC3)c2n1`, the microsomal CLint in data set [1] was 424 µL/min/mg; in data set [3], 931 µL/min/mg; in data set [4] it was greater than 1000 µL/min/mg. For the same molecule, the inhibition in the data set filed under Rattus norvegicus is 0%. In data set [2], this molecule gave a logD of 3.56. This molecule also came in with a Ki on Translocator protein of 2.2 nM.
For the molecule `Cc1cc(C)n2nc(-c3ccc(CCCF)cc3)c(CC(=O)N(C)Cc3ccccc3)c2n1`, the microsomal CLint in data set [1], in data set [3] and in data set [4] was greater than 1000 µL/min/mg in each case. In addition, in the data set filed under Rattus norvegicus, the inhibition was found to be 0%. The logD in data set [2] worked out at 3.98. On Translocator protein, the Ki was determined as 0.3 nM.
In the data set listed under Rattus norvegicus, `Cc1cc(C)n2nc(-c3ccc(CCCF)cc3)c(CC(=O)N3CCC3)c2n1` returned an inhibition of 0%. Besides, the logD in data set [2] was 2.73. Also, the affinity on Translocator protein, expressed as Ki, was 32 nM.
With `CCCN(CCC)C(=O)Cc1c(-c2ccc(CCCF)cc2)nn2c(C)cc(C)nc12`, the microsomal CLint in data set [1], in data set [3] and in data set [4] was greater than 1000 µL/min/mg each time. This molecule also had an inhibition in the data set filed under Rattus norvegicus of 0%. The molecule further yielded a logD in data set [2] of 4.39. The inhibition constant (Ki) at Translocator protein was 0.26 nM.
Turning to `CCN(CC)C(=O)Cc1c(-c2ccc(CCCF)cc2)nn2c(C)cc(C)nc12`, the microsomal CLint was 241 µL/min/mg in data set [1], 865 µL/min/mg in data set [3] and greater than 1000 µL/min/mg in data set [4]. In addition, the inhibition in the data set filed under Rattus norvegicus worked out at 0%. For the same molecule, the logD in data set [2] was 3.51.
As for `Cc1cc(C)n2nc(-c3ccc(CCCF)cc3)c(CC(=O)N(C)C)c2n1`, the inhibition in the data set listed under Rattus norvegicus is 2%. Further, the logD in data set [2] turned out to be 2.68. Moreover, affinity at Translocator protein was put at a Ki of 15 nM.
In the same order, the values of `Cc1cc(C)n2nc(-c3ccc(CCCF)cc3)c(CC(=O)N3CCNCC3)c2n1` are 0%, 0.87 and 260 nM.
In the data set filed under Rattus norvegicus, `Cc1cc(C)n2nc(-c3ccc(CCCF)cc3)c(CC(=O)NC3CC3)c2n1` showed an inhibition of 0%. This molecule came in with a logD in data set [2] of 2.69. At Translocator protein, the affinity, expressed as Ki, was 17 nM.
`CCN(CC)C(=O)Cc1c(-c2ccc(OCCF)cc2)nn2c(C)cc(C)nc12` [DPA-714]: the microsomal CLint in data set [1] was 68 µL/min/mg; in data set [3], 408 µL/min/mg; in data set [4], greater than 1000 µL/min/mg. For the same molecule, the inhibition in the data set listed under Rattus norvegicus was 0%.
Regarding `Cc1cc(C)n2nc(-c3ccc(CCCF)cc3)c(CC(=O)N(C)Cc3ccccn3)c2n1`, the figures for the microsomal CLint in data set [1], in data set [3] and in data set [4] were 270 µL/min/mg, 947 µL/min/mg and 610 µL/min/mg, respectively. In the data set listed under Rattus norvegicus, this molecule had an inhibition of 0%. In data set [2], this molecule displayed a logD of 3.16. Also, the Ki on Translocator protein was determined as 1.2 nM.
`Cc1cc(C)n2nc(-c3ccc(CCCF)cc3)c(CC(=O)N3CCCC3)c2n1` came in with an inhibition in the data set filed under Rattus norvegicus of 0%. In data set [2], this molecule had a logD of 3.04. In addition, the affinity on Translocator protein, expressed as Ki, was 26 nM.
Consider `Cc1cc(C)n2nc(-c3ccc(CCCF)cc3)c(CC(=O)N(C)Cc3cccnc3)c2n1`, for which the microsomal CLint was 862 µL/min/mg in data set [1], greater than 1000 µL/min/mg in data set [3] and greater than 1000 µL/min/mg in data set [4]. Besides, the inhibition in the data set listed under Rattus norvegicus was 0%. This molecule also came in with a logD in data set [2] of 2.61. Also, on Translocator protein, the Ki was 2.8 nM.
On to `Cc1cc(C)n2nc(-c3ccc(CCCF)cc3)c(CC(=O)N3CCOCC3)c2n1`, for which, in the data set listed under Rattus norvegicus, the inhibition worked out at 0%. In data set [2], this molecule showed a logD of 2.56. Further, the Ki on Translocator protein was determined as 27 nM.
